According to ChEMBL document CHEMBL4680175, “Sulfonamide-based ring-fused analogues for CAN508 as novel carbonic anhydrase inhibitors endowed with antitumor activity: Design, synthesis, and in vitro biological evaluation” (Eur J Med Chem, 2020):
Activity calls are given as the source filed them. The rule behind the calls is not given here.

Experiments:
ACHN = assay: Antitumor activity against human ACHN cells assessed as cell growth inhibition at 10 uM incubated for 48 hrs by sulforhodamine B assay; type: functional; details: read-out: GI
How it was run: (§1)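 NCI Drug Evaluation Branch protocol: primary single-dose screen at 10 μM across a 57-line human cancer panel. Drug exposure is 48 h. Cell growth and viability are read by sulforhodamine B assay. Data are given as a mean graph of percent growth of treated cells and reported as percentage growth inhibition (GI%).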

SK-OV-3 = assay: Antitumor activity against human SK-OV-3 cells assessed as cell growth inhibition at 10 uM incubated for 48 hrs by sulforhodamine B assay; type: functional; details: read-out: GI; how it was run: as §1
UACC-257 = assay: Antitumor activity against human UACC-257 cells assessed as cell growth inhibition at 10 uM incubated for 48 hrs by sulforhodamine B assay; type: functional; details: read-out: GI
How it was run: (§2)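 NCI one-dose screen: 57-cell-line panel exposed at 10 μM for 48 h, Drug Evaluation Branch protocol. Growth and viability read by sulforhodamine B; data given as percent growth inhibition from the mean-graph of percent growth of treated cells.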

UACC-62 = assay: Antitumor activity against human UACC-62 cells assessed as cell growth inhibition at 10 uM incubated for 48 hrs by sulforhodamine B assay; type: functional; details: read-out: GI; how it was run: as §2
RPMI-8226 = assay: Antitumor activity against human RPMI8226 cells assessed as cell growth inhibition at 10 uM incubated for 48 hrs by sulforhodamine B assay; type: functional; details: read-out: GI; how it was run: as §1
OVCAR-8 = assay: Antitumor activity against human OVCAR-8 cells assessed as cell growth inhibition at 10 uM incubated for 48 hrs by sulforhodamine B assay; type: functional; details: read-out: GI; how it was run: as §1
M14 = assay: Antitumor activity against human M14 cells assessed as cell growth inhibition at 10 uM incubated for 48 hrs by sulforhodamine B assay; type: functional; details: read-out: GI; how it was run: as §1
A549 = assay: Antitumor activity against human A549/ATCC cells assessed as cell growth inhibition at 10 uM incubated for 48 hrs by sulforhodamine B assay; type: functional; details: read-out: GI; how it was run: as §1
NCI-H23 = assay: Antitumor activity against human NCI-H23 cells assessed as cell growth inhibition at 10 uM incubated for 48 hrs by sulforhodamine B assay; type: functional; details: read-out: GI; how it was run: as §1
MDA-MB-435 = assay: Antitumor activity against human MDA-MB-435 cells assessed as cell growth inhibition at 10 uM incubated for 48 hrs by sulforhodamine B assay; type: functional; details: read-out: GI; how it was run: as §1
SR = assay: Antitumor activity against human SR cells assessed as cell growth inhibition at 10 uM incubated for 48 hrs by sulforhodamine B assay; type: functional; details: read-out: GI; how it was run: as §2
OVCAR-5 = assay: Antitumor activity against human OVCAR-5 cells assessed as cell growth inhibition at 10 uM incubated for 48 hrs by sulforhodamine B assay; type: functional; details: read-out: GI; how it was run: as §1
786-0 = assay: Antitumor activity against human 786-0 cells assessed as cell growth inhibition at 10 uM incubated for 48 hrs by sulforhodamine B assay; type: functional; details: read-out: GI; how it was run: as §1
NCI/ADR-RES = assay: Antitumor activity against human NCI/ADR-RES cells assessed as cell growth inhibition at 10 uM incubated for 48 hrs by sulforhodamine B assay; type: functional, cell-based; how it was run: as §1
HT-29 = assay: Antitumor activity against human HT-29 cells assessed as cell growth inhibition at 10 uM incubated for 48 hrs by sulforhodamine B assay; type: functional; details: read-out: GI; how it was run: as §1
OVCAR-3 = assay: Antitumor activity against human OVCAR-3 cells assessed as cell growth inhibition at 10 uM incubated for 48 hrs by sulforhodamine B assay; type: functional; details: read-out: GI; how it was run: as §1
HCT-15 = assay: Antitumor activity against human HCT15 cells assessed as cell growth inhibition at 10 uM incubated for 48 hrs by sulforhodamine B assay; type: functional; details: read-out: GI; how it was run: as §1
HCC 2998 = assay: Antitumor activity against human HCC2998 cells assessed as cell growth inhibition at 10 uM incubated for 48 hrs by sulforhodamine B assay; type: functional; details: read-out: GI; how it was run: as §1
OVCAR-4 = assay: Antitumor activity against human OVCAR-4 cells assessed as cell growth inhibition at 10 uM incubated for 48 hrs by sulforhodamine B assay; type: functional; details: read-out: GI; how it was run: as §1
K562 = assay: Antitumor activity against human K562 cells assessed as cell growth inhibition at 10 uM incubated for 48 hrs by sulforhodamine B assay; type: functional; details: read-out: GI; how it was run: as §1
A498 = assay: Antitumor activity against human A498 cells assessed as cell growth inhibition at 10 uM incubated for 48 hrs by sulforhodamine B assay; type: functional; details: read-out: GI; how it was run: as §1
SW-620 = assay: Antitumor activity against human SW620 cells assessed as cell growth inhibition at 10 uM incubated for 48 hrs by sulforhodamine B assay; type: functional; details: read-out: GI; how it was run: as §2
SK-MEL-28 = assay: Antitumor activity against human SK-MEL-28 cells assessed as cell growth inhibition at 10 uM incubated for 48 hrs by sulforhodamine B assay; type: functional; details: read-out: GI; how it was run: as §1
SNB-19 = assay: Antitumor activity against human SNB-19 cells assessed as cell growth inhibition at 10 uM incubated for 48 hrs by sulforhodamine B assay; type: functional; details: read-out: GI; how it was run: as §1
EKVX = assay: Antitumor activity against human EKVX cells assessed as cell growth inhibition at 10 uM incubated for 48 hrs by sulforhodamine B assay; type: functional; details: read-out: GI; how it was run: as §1
COLO 205 = assay: Antitumor activity against human COLO205 cells assessed as cell growth inhibition at 10 uM incubated for 48 hrs by sulforhodamine B assay; type: functional; details: read-out: GI; how it was run: as §1
HL-60(TB) = assay: Antitumor activity against human HL-60(TB) cells assessed as cell growth inhibition at 10 uM incubated for 48 hrs by sulforhodamine B assay; type: functional; details: read-out: GI
How it was run: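 Single-dose NCI-60-type screen of 57 human cancer cell lines at 10 μM under the NCI Drug Evaluation Branch protocol. Drugs exposed for 48 h; growth and viability read by sulforhodamine B assay. Data given as mean-graph percent growth of treated cells, expressed as percent growth inhibition.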

TK-10 = assay: Antitumor activity against human TK-10 cells assessed as cell growth inhibition at 10 uM incubated for 48 hrs by sulforhodamine B assay; type: functional; details: read-out: GI; how it was run: as §2
MDA-MB-468 [1] = assay: Antiproliferative activity against human MDA-MB-468 cells measured after 48 hrs under CoCl2-induced hypoxic condition by MTT assay; type: functional, cell-based; details: MDA-MB-468, 48 h
MDA-MB-468 [2] = assay: Antiproliferative activity against human MDA-MB-468 cells measured after 48 hrs under normoxic condition by MTT assay; type: functional, cell-based; details: MDA-MB-468, 48 h
MCF7 [3] = assay: Antiproliferative activity against human MCF7 cells measured after 48 hrs under normoxic condition by MTT assay; type: functional, cell-based; details: MCF7, 48 h
SF-295 = assay: Antitumor activity against human SF295 cells assessed as cell growth inhibition at 10 uM incubated for 48 hrs by sulforhodamine B assay; type: functional; details: read-out: GI; how it was run: as §1
MCF7 [4] = assay: Antiproliferative activity against human MCF7 cells measured after 48 hrs under CoCl2-induced hypoxic condition by MTT assay; type: functional, cell-based; details: MCF7, 48 h

Nc1nn2cc(-c3ccc(Br)cc3)[nH]c2c1/N=N/c1ccc(S(N)(=O)=O)cc1
inhibition of growth at 10 µM (ACHN): 76% | inhibition of growth at 10 µM (SK-OV-3): 82% | inhibition of growth at 10 µM (UACC-257): 21% | inhibition of growth at 10 µM (UACC-62): 47% | inhibition of growth at 10 µM (RPMI-8226): 55% | inhibition of growth at 10 µM (OVCAR-8): 37% | inhibition of growth at 10 µM (M14): 61% | inhibition of growth at 10 µM (A549): 51% | inhibition of growth at 10 µM (NCI-H23): 30% | inhibition of growth at 10 µM (MDA-MB-435): 46% | inhibition of growth at 10 µM (SR): 54% | inhibition of growth at 10 µM (OVCAR-5): 24% | inhibition of growth at 10 µM (786-0): 56% | Activity (NCI/ADR-RES): inactive | inhibition of growth at 10 µM (HT-29): 34% | inhibition of growth at 10 µM (OVCAR-3): 27% | inhibition of growth at 10 µM (HCT-15): 63% | inhibition of growth at 10 µM (HCC 2998): 33% | inhibition of growth at 10 µM (OVCAR-4): 43% | inhibition of growth at 10 µM (K562): 38% | inhibition of growth at 10 µM (A498): 83% | inhibition of growth at 10 µM (SW-620): 48% | inhibition of growth at 10 µM (SK-MEL-28): 32% | inhibition of growth at 10 µM (SNB-19): 26% | inhibition of growth at 10 µM (EKVX): 21% | inhibition of growth at 10 µM (COLO 205): 28% | inhibition of growth at 10 µM (HL-60(TB)): 36% | inhibition of growth at 10 µM (TK-10): 50%

N#Cc1c(-c2ccc(Br)cc2)nc2c(/N=N/c3ccc(S(N)(=O)=O)cc3)c(N)nn2c1N
inhibition of growth at 10 µM (ACHN): 29% | IC50 (MDA-MB-468 [1]): 10 µM | inhibition of growth at 10 µM (UACC-62): 28% | inhibition of growth at 10 µM (RPMI-8226): 114% | inhibition of growth at 10 µM (OVCAR-8): 53% | inhibition of growth at 10 µM (M14): 59% | inhibition of growth at 10 µM (A549): 32% | inhibition of growth at 10 µM (NCI-H23): 36% | IC50 (MDA-MB-468 [2]): 6.81 µM | inhibition of growth at 10 µM (MDA-MB-435): 44% | inhibition of growth at 10 µM (SR): 59% | inhibition of growth at 10 µM (OVCAR-5): 28% | inhibition of growth at 10 µM (786-0): 30% | Activity (NCI/ADR-RES): inactive | inhibition of growth at 10 µM (HT-29): 57% | inhibition of growth at 10 µM (OVCAR-3): 45% | inhibition of growth at 10 µM (HCC 2998): 38% | inhibition of growth at 10 µM (OVCAR-4): 39% | inhibition of growth at 10 µM (K562): 64% | inhibition of growth at 10 µM (A498): 35% | inhibition of growth at 10 µM (SW-620): 56% | inhibition of growth at 10 µM (SK-MEL-28): 37% | IC50 (MCF7 [3]): 4.77 µM | inhibition of growth at 10 µM (SNB-19): 38% | inhibition of growth at 10 µM (EKVX): 29% | inhibition of growth at 10 µM (SF-295): 38% | IC50 (MCF7 [4]): 7.56 µM | inhibition of growth at 10 µM (HL-60(TB)): 62% | inhibition of growth at 10 µM (TK-10): 27%

Cc1ccc(-c2cn3nc(N)c(/N=N/c4ccc(S(N)(=O)=O)cc4)c3[nH]2)cc1
inhibition of growth at 10 µM (ACHN): 79% | inhibition of growth at 10 µM (SK-OV-3): 77% | inhibition of growth at 10 µM (UACC-257): 20% | inhibition of growth at 10 µM (UACC-62): 44% | inhibition of growth at 10 µM (RPMI-8226): 60% | inhibition of growth at 10 µM (OVCAR-8): 47% | inhibition of growth at 10 µM (M14): 60% | inhibition of growth at 10 µM (A549): 62% | inhibition of growth at 10 µM (NCI-H23): 34% | inhibition of growth at 10 µM (MDA-MB-435): 52% | inhibition of growth at 10 µM (SR): 63% | inhibition of growth at 10 µM (OVCAR-5): 23% | inhibition of growth at 10 µM (786-0): 60% | Activity (NCI/ADR-RES): inactive | inhibition of growth at 10 µM (HT-29): 37% | inhibition of growth at 10 µM (OVCAR-3): 36% | inhibition of growth at 10 µM (HCT-15): 65% | inhibition of growth at 10 µM (HCC 2998): 40% | inhibition of growth at 10 µM (OVCAR-4): 46% | inhibition of growth at 10 µM (K562): 48% | inhibition of growth at 10 µM (A498): 87% | inhibition of growth at 10 µM (SW-620): 60% | inhibition of growth at 10 µM (SK-MEL-28): 38% | inhibition of growth at 10 µM (SNB-19): 24% | inhibition of growth at 10 µM (EKVX): 28% | inhibition of growth at 10 µM (SF-295): 29% | inhibition of growth at 10 µM (COLO 205): 24% | inhibition of growth at 10 µM (HL-60(TB)): 47% | inhibition of growth at 10 µM (TK-10): 53%
